ChEMBL document CHEMBL3734737, “Synthesis and Evaluation of a Radioiodinated Tracer with Specificity for Poly(ADP-ribose) Polymerase-1 (PARP-1) in Vivo” (J Med Chem, 2015)
pIC50: −log10 of the molar value.

How the values were obtained:
[1] = Octanol-water partition coefficient, log P of the compound at 0.5 to 1.5 mg/ml by HPLC method; type: physicochemical
In short: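 Samples of 0.5–1.5 mg/mL in MeCN/PBS were run in triplicate on reverse-phase C18 HPLC. The gradient was PBS/MeCN at 1.0 mL/min, with PBS at pH 4.0, 7.4 and 10.0. Retention times were calibrated against seven standards of known chromatographic hydrophobicity index (CHI) to give non-ionized CHI, from which log P was derived.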

albumin = albumin (Homo sapiens, UniProt P02768); experiment: Protein binding to human serum albumin at 0.5 to 1.5 mg/ml by HPLC method; type: ADME; settings: read-out: PPB (converted)
albumin, sequence (P02768 whole entry): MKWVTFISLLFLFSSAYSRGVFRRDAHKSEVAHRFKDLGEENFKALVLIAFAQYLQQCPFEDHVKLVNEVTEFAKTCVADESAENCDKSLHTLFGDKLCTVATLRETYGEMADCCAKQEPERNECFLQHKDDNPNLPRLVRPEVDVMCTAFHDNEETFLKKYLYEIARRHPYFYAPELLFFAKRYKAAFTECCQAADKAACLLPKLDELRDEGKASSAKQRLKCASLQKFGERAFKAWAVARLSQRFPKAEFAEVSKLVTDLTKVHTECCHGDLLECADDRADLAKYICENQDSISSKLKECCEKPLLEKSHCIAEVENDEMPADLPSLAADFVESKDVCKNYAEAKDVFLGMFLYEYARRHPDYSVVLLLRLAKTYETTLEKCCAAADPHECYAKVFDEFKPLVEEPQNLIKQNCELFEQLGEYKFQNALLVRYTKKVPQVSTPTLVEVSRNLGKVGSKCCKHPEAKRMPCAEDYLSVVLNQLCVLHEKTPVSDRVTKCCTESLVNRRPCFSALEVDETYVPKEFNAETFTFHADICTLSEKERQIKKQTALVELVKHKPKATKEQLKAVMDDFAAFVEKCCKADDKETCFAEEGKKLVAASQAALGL

[2] = target: Poly [ADP-ribose] polymerase 1 (Homo sapiens, UniProt P09874); experiment: Inhibition of PARP1 (unknown origin) incubated for 10 mins using biotinylated NAD+ and activated DNA by colorimetric assay
Poly [ADP-ribose] polymerase 1, sequence (P09874 whole entry): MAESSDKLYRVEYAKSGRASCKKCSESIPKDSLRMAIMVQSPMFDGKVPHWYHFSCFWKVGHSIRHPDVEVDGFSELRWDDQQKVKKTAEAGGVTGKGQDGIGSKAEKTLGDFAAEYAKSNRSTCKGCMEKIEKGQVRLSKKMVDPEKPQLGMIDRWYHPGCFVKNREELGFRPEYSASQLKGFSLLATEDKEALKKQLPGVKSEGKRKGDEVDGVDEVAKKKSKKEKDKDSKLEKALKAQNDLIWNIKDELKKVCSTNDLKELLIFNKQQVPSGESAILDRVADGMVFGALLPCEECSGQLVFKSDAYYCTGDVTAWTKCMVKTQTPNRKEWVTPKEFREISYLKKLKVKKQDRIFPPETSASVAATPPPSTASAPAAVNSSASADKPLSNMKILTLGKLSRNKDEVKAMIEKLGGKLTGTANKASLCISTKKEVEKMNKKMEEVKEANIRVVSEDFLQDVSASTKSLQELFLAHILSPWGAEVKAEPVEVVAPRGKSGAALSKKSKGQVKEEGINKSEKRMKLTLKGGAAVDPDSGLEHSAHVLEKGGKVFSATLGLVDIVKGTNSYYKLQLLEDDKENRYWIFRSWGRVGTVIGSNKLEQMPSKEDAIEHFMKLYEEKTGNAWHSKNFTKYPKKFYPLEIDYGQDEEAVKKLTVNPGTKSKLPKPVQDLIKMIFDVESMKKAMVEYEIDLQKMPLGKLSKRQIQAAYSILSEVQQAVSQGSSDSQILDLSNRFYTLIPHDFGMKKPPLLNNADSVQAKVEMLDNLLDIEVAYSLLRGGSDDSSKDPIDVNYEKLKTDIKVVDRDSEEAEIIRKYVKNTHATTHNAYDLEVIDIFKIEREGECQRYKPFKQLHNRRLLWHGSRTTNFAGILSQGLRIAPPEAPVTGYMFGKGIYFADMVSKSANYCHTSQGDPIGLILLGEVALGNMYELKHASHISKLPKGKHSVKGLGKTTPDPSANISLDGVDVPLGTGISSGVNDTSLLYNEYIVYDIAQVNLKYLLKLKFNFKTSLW

[3] = Drug level in solid feces of human U87MG-Luc2 cells xenografted CD1 mouse at 0.8 to 1.1 MBq, iv after 30 mins by gamma counting method; type: ADME, organism-based; settings: in vivo, 0.5 h, TDE = time-dependent effect
In short: (§1)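 Female 7–11 week CD1 nude mice carrying subcutaneous U87MG-Luc2 flank xenografts (5×10^6 cells; used 21–30 days post-implant) got a tail-vein bolus of 0.8–1.1 MBq [123I]-tracer in 10% EtOH/0.9% saline. They were killed by CO2 at 30 min (n=3). Tissues were fixed in formaldehyde, weighed and gamma counted. Background was subtracted and %ID/g was derived from a dose-stock control.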

Liver = experiment: Drug level in liver of human U87MG-Luc2 cells xenografted CD1 mouse at 0.8 to 1.1 MBq, iv after 30 mins by gamma counting method; type: ADME, organism-based; settings: in vivo, 0.5 h; in short: as §1
Brain = experiment: Drug level in brain of human U87MG-Luc2 cells xenografted CD1 mouse at 0.8 to 1.1 MBq, iv after 30 mins by gamma counting method; type: ADME, organism-based; settings: in vivo, 0.5 h; in short: as §1
[4] = Drug level in small bowel matter of human U87MG-Luc2 cells xenografted CD1 mouse at 0.8 to 1.1 MBq, iv after 30 mins by gamma counting method; type: ADME, organism-based; settings: in vivo, 0.5 h; in short: as §1
[5] = Metabolic stability in black-6 mouse plasma assessed as residual compound level at 250 uM incubated for 20 hrs by LC-MS method; type: ADME, cell-free; settings: read-out: Stability
In short: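 Plasma was taken from EDTA-treated female black-6 mouse blood. Compound (10 μL of 250 μM stock into 50 μL plasma; DMSO <1%) was held at room temperature for 0 or 20 h. It was MeOH-precipitated and measured by LC-MS (SIM) against an internal standard, as % parent relative to a no-plasma control. Three experiments, ± SD.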

[6] = Intrinisc clerarance in human liver microsomes assessed as residual compound level at 60 uM preincubated for 10 mins followed by NADPH addition in KH2PO4 at pH 7.4 by LC-MS method; type: ADME; settings: read-out: CLH

Compound	logP [1]	fraction unbound (albumin)	pIC50 [2]	other results
COc1ccc(C(=O)N2CCN(C(=O)c3cc(Cc4n[nH]c(=O)c5ccccc45)ccc3F)CC2)cc1I	2.95	0.035	7.75	–
O=C(COc1ccc(I)cc1)N1CCN(C(=O)c2cc(Cc3n[nH]c(=O)c4ccccc34)ccc2F)CC1	3.25	0.019	8.52	–
O=C(c1ccc([123I])cc1)N1CCN(C(=O)c2cc(Cc3n[nH]c(=O)c4ccccc34)ccc2F)CC1	–	–	–	Drug uptake [3]: tde; Drug uptake (Liver): Active; Drug uptake (Brain): Not Active; Drug uptake [4]: Active
O=C(Cc1cccc(I)c1)N1CCN(C(=O)c2cc(Cc3n[nH]c(=O)c4ccccc34)ccc2F)CC1	3.13	0.025	8.24	–
Cc1ccc(C(=O)N2CCN(C(=O)c3cc(Cc4n[nH]c(=O)c5ccccc45)ccc3F)CC2)cc1I	3.23	0.024	7.77	–
O=C(c1ccc(I)cc1)N1CCN(C(=O)c2cc(Cc3n[nH]c(=O)c4ccccc34)ccc2F)CC1	3	0.038	–	remaining at 20 h, 250 µM [5]: 98%; microsomal CLint at 60 µM [6]: 85 µL/min/mg
O=C(c1cccc(I)c1)N1CCN(C(=O)c2cc(Cc3n[nH]c(=O)c4ccccc34)ccc2F)CC1	2.97	0.039	–	–
O=C(c1cc(Cc2n[nH]c(=O)c3ccccc23)ccc1F)N1CCN(S(=O)(=O)c2ccc(I)cc2)CC1	> 3.25	0.016	7.65	–
O=C1CN=C(c2ccccn2)c2cc(Br)ccc2N1 [BROMAZEPAM]	–	0.4	–	–
CCCC1O[C@@H]2C[C@H]3[C@@H]4CCC5=CC(=O)C=C[C@]5(C)[C@H]4[C@@H](O)C[C@]3(C)[C@]2(C(=O)CO)O1 (some centres not stated) [BUDESONIDE]	–	0.12	–	–
NC(=O)N1c2ccccc2C=Cc2ccccc21 [CARBAMAZEPINE]	–	0.25	–	–
COC(=O)C1=C(C)NC(C)=C(C(=O)OCCN(C)Cc2ccccc2)C1c1cccc([N+](=O)[O-])c1 (configuration not stated) [NICARDIPINE]	–	0.05	–	–
CNC(=C[N+](=O)[O-])NCCSCc1csc(CN(C)C)n1 [NIZATIDINE]	–	0.65	–	–
O=C(c1cc(Cc2n[nH]c(=O)c3ccccc23)ccc1F)N1CCN(C(=O)C2CC2)CC1 [OLAPARIB]	1.95	–	–	microsomal CLint at 60 µM [6]: 29 µL/min/mg
